We go through 20 molecules from ChEMBL document CHEMBL1926532, “Bioactive myrsinol diterpenoids from the roots of Euphorbia prolifera” (J Nat Prod, 2011).

Data set [1] relates to SH-SY5Y. The data set is described as follows: Neuroprotective activity against MPP+-induced human SH-SY5Y cell death assessed as cell viability at 3 uM pretreated for 2 hrs prior to MPP+ induction by MTT assay relative to control. It counts as functional. As to conditions: read-out: Activity. Summed up:
(§1)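 SH-SY5Y cells in DMEM with 10% FBS and penicillin/streptomycin at 37 °C, 5% CO2. Detached with 1 mM EGTA in PBS for 15 min, seeded at 1 × 10^4 cells/well, grown 24 h. Pretreated 2 h with compound (3, 10, 30 μM), then MPP+ medium. MTT (0.5 mg/mL final) added for 4 h; formazan read at 490 nm. Viability expressed against vehicle control (100). Triplicates, mean ± SEM, ANOVA/Student–Newman–Keuls.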

In data set [2] the test system is SH-SY5Y. The data set is described as follows: Neuroprotective activity against MPP+-induced human SH-SY5Y cell death assessed as cell viability at 10 uM pretreated for 2 hrs prior to MPP+ induction by MTT assay relative to control. It counts as functional. As to conditions: read-out: Activity. The method in brief: as §1
Background: Tetrazolium dyes change colour on reduction, which living cells bring about.

For data set [3], the system named is SH-SY5Y. The data set is described as follows: Neuroprotective activity against MPP+-induced human SH-SY5Y cell death assessed as cell viability at 30 uM pretreated for 2 hrs prior to MPP+ induction by MTT assay relative to control. It is filed as functional. The conditions noted are these: read-out: Activity. The method in brief: as §1
The test system of data set [4] is SH-SY5Y. In words: Cytotoxicity against human SH-SY5Y cells assessed as cell viability at 3 to 30 uM by MTT assay. It counts as cell-based.

Consider `C=C(C)[C@H]1C=C[C@@H](OC(=O)c2ccccc2)[C@@]23CO[C@@](C)([C@H](OC(C)=O)[C@@]4(OC(C)=O)C[C@H](C)[C@H](OC(=O)CC)[C@@H]4[C@@H]2OC(C)=O)[C@H]13`, for which, in the data set on SH-SY5Y [1], the viability at 3 µM came to 78.1%. The viability at 10 µM in the data set on SH-SY5Y [2] stood at 86.5%. For the same molecule, the viability at 30 µM in the data set with SH-SY5Y [3] was 94.2%.

Turning to `C=C(C)[C@H]1C=C[C@@H](OC(=O)c2ccccc2)[C@@]23CO[C@@](C)([C@H](OC(=O)c4cccnc4)[C@@]4(OC(C)=O)C[C@H](C)[C@H](OC(=O)CC)[C@@H]4[C@@H]2OC(C)=O)[C@H]13`, the viability at 3 µM with SH-SY5Y [1] came to 77.7%. For the same molecule, the Activity entry with SH-SY5Y [4] is on record as “Non-toxic”. In addition, the viability at 10 µM with SH-SY5Y [2] came out at 87.4%. Also, in the data set with SH-SY5Y [3], the viability at 30 µM is 96.5%.

For the molecule `CCC/C=C/C=C/C=C\CO[C@@H]1[C@@H](C)[C@]2(O)[C@@H]3C=C(C)C(=O)[C@H]3CC(CO)=C[C@H]2[C@@H]2C(C)(C)[C@]12OC(=O)C(C)C`, the viability at 3 µM in the data set on SH-SY5Y [1] amounted to 69.6%. Besides, the viability at 10 µM with SH-SY5Y [2] came out at 77.3%. The viability at 30 µM in the data set on SH-SY5Y [3] was 84.1%.

For `CCC(=O)O[C@@H]1[C@@H]2[C@@H](OC(=O)c3ccccc3)[C@@]3(COC(C)=O)[C@@H]([C@@H]4[C@H](C[C@H]3OC(C)=O)C4(C)C)[C@](C)(OC(C)=O)C(=O)[C@@]2(O)C[C@@H]1C`, the viability at 3 µM with SH-SY5Y [1] worked out at 61.5%. In addition, the viability at 10 µM in the data set with SH-SY5Y [2] came to 70.3%. Further, the viability at 30 µM in the data set on SH-SY5Y [3] worked out at 78.5%.

Take `CCC(=O)O[C@@H]1[C@@H]2[C@@H](OC(C)=O)[C@@]34CO[C@@](C)([C@@H](OC(=O)C(C)C)[C@@]2(OC(C)=O)C[C@@]1(C)OC(=O)C(C)C)[C@@H]3[C@@H](C(C)(C)OC(C)=O)C=C[C@H]4OC(C)=O` (relative stereo) [EUPHORBIAPROLIFERIN A]: the viability at 3 µM in the data set with SH-SY5Y [1] stood at 75.1%. Further, the viability at 10 µM in the data set with SH-SY5Y [2] was found to be 83.5%. In addition, in the data set with SH-SY5Y [3], the viability at 30 µM came out at 92.7%.

Consider `CCCC(=O)O[C@@H]1[C@@H]2[C@@H](OC(C)=O)[C@@]34CO[C@@](C)([C@@H](OC(=O)c5ccccc5)[C@@]2(OC(C)=O)C[C@@]1(C)OC(=O)c1ccccc1)[C@@H]3[C@@H](C(C)(C)OC(C)=O)C=C[C@H]4OC(C)=O` (relative stereo) [EUPHORBIAPROLIFERIN B], for which the viability at 3 µM in the data set with SH-SY5Y [1] is 74.8%. For the same molecule, the Activity entry in the data set on SH-SY5Y [4] is on record as “Non-toxic”. The viability at 10 µM with SH-SY5Y [2] came to 93.2%. For the same molecule, in the data set on SH-SY5Y [3], the viability at 30 µM was 109%.

On to `CC(=O)O[C@@H]1[C@H]2[C@@H](OC(=O)C(C)C)[C@@H](C)C[C@]2(OC(C)=O)[C@@H](OC(C)=O)[C@]2(C)OC[C@]13C(=O)C=C[C@H](C(C)(C)OC(C)=O)[C@@H]23` [EUPHORBIAPROLIFERIN C], for which the viability at 3 µM in the data set on SH-SY5Y [1] is 68.3%. In the data set with SH-SY5Y [2], the viability at 10 µM was found to be 75.4%. For the same molecule, the viability at 30 µM with SH-SY5Y [3] is 81.3%.

Regarding `CCC(=O)O[C@@H]1[C@@H]2[C@@H](OC(C)=O)[C@@]34CO[C@@](C)([C@H](OC(=O)c5ccccc5)[C@@]2(OC(C)=O)C[C@@H]1C)[C@@H]3[C@@H](C(C)(C)OC(C)=O)C=CC4=O` [EUPHORBIAPROLIFERIN D], the viability at 3 µM in the data set with SH-SY5Y [1] came to 68.7%. Moreover, the viability at 10 µM in the data set with SH-SY5Y [2] was 71.3%. Besides, in the data set on SH-SY5Y [3], the viability at 30 µM was found to be 88.6%.

Take `CC(=O)O[C@@H]1[C@@H]2[C@@H](OC(C)=O)[C@@]34CO[C@@](C)([C@H](OC(=O)c5ccccc5)[C@@]2(O)C[C@@H]1C)[C@@H]3[C@@H]1[C@@H](C[C@]1(C)OC(C)=O)[C@@H](OC(=O)c1ccccc1)C4=O` [EUPHORBIAPROLIFERIN E]: in the data set with SH-SY5Y [1], the viability at 3 µM stood at 67.1%. The viability at 10 µM in the data set on SH-SY5Y [2] was found to be 76%. For the same molecule, the viability at 30 µM in the data set on SH-SY5Y [3] amounted to 82.1%.

Consider `C=C(C)[C@H]1C=C[C@@H](OC(C)=O)[C@@]23CO[C@@](C)([C@H](OC(=O)c4ccccc4)[C@@]4(OC(C)=O)C[C@H](C)[C@H](OC(=O)CC)[C@@H]4[C@H]2OC(C)=O)[C@H]13` [EUPHORBIAPROLIFERIN F], for which the viability at 3 µM in the data set with SH-SY5Y [1] is 74.5%. Also, the viability at 10 µM in the data set with SH-SY5Y [2] was 87.1%. Moreover, the viability at 30 µM in the data set on SH-SY5Y [3] was determined as 93.5%.

In the case of `C=C(C)[C@H]1C=C[C@@H](OC(C)=O)[C@@]23CO[C@@](C)([C@H](OC(C)=O)[C@@]4(OC(C)=O)C[C@H](C)[C@H](OC(=O)CC)[C@@H]4[C@H]2OC(C)=O)[C@H]13` [EUPHORBIAPROLIFERIN G], the viability at 3 µM in the data set on SH-SY5Y [1] came to 65.6%. Moreover, the viability at 10 µM with SH-SY5Y [2] is 78.3%. In the data set with SH-SY5Y [3], the viability at 30 µM came to 88.7%.

For the molecule `C=C(C)[C@H]1C=C[C@@H](OC(=O)c2ccccc2)[C@@]23CO[C@@](C)([C@H](OC(=O)c4ccccc4)[C@@]4(OC(C)=O)C[C@H](C)[C@H](OC(C)=O)[C@@H]4[C@H]2OC(C)=O)[C@H]13` [EUPHORBIAPROLIFERIN H], the viability at 3 µM in the data set with SH-SY5Y [1] turned out to be 83.6%. Besides, the Activity entry in the data set on SH-SY5Y [4] is “Non-toxic”. For the same molecule, the viability at 10 µM in the data set with SH-SY5Y [2] came to 89.8%. Also, the viability at 30 µM in the data set with SH-SY5Y [3] came to 99.4%.

For the molecule `CCC(=O)O[C@@H]1[C@@H]2[C@@H](OC(C)=O)[C@@]34CO[C@@](C)([C@@H](OC(=O)c5ccccc5)[C@@]2(OC(C)=O)C[C@@H]1C)[C@@H]3[C@@H]1[C@H](C[C@H]4OC(C)=O)C1(C)C` [EUPHORBIAPROLIFERIN I], in the data set on SH-SY5Y [1], the viability at 3 µM is 84.8%. In addition, the Activity result with SH-SY5Y [4] is listed as “Non-toxic”. Further, the viability at 10 µM with SH-SY5Y [2] worked out at 88.9%. In the data set on SH-SY5Y [3], the viability at 30 µM came out at 101%.

For the molecule `CCCC(=O)O[C@@H]1[C@@H]2[C@@H](OC(C)=O)[C@@]34CO[C@@](C)([C@@H](OC(=O)c5ccccc5)[C@@]2(OC(C)=O)C[C@@H]1C)[C@@H]3[C@@H]1[C@H](C[C@H]4OC(C)=O)C1(C)C` [EUPHORBIAPROLIFERIN J], in the data set on SH-SY5Y [1], the viability at 3 µM came to 79.8%. Further, the Activity entry in the data set on SH-SY5Y [4] is recorded as “Non-toxic”. Also, the viability at 10 µM with SH-SY5Y [2] is 89.2%. The viability at 30 µM in the data set with SH-SY5Y [3] is 104%.

As for `CCC(=O)O[C@@H]1[C@@H]2[C@@H](OC(C)=O)[C@@]34CO[C@@](C)([C@@H](OC(=O)c5ccccc5)[C@@]2(OC(C)=O)C[C@@]1(C)OC(C)=O)[C@@H]3[C@@H](C(C)(C)OC(C)=O)C=C[C@H]4OC(C)=O` [EUPHORPROLITHERIN B], in the data set with SH-SY5Y [1], the viability at 3 µM worked out at 70.3%. For the same molecule, the viability at 10 µM with SH-SY5Y [2] turned out to be 81.7%. Moreover, the viability at 30 µM in the data set on SH-SY5Y [3] amounted to 92.2%.

Consider `C=C(C)[C@H]1C=C[C@@H](OC(=O)c2ccccc2)[C@@]23CO[C@@](C)([C@@H](OC(=O)c4ccccc4)[C@@]4(OC(C)=O)C[C@H](C)[C@H](OC(=O)CC)[C@@H]4[C@H]2OC(C)=O)[C@H]13` [EUPHORPROLITHERIN C], for which the viability at 3 µM with SH-SY5Y [1] stood at 75.5%. In addition, in the data set on SH-SY5Y [4], the Activity entry is on record as “Non-toxic”. Moreover, the viability at 10 µM in the data set with SH-SY5Y [2] worked out at 91.5%. Further, the viability at 30 µM with SH-SY5Y [3] stood at 103%.

As to `Nc1nc2c(ncn2[C@@H]2O[C@H](CO)[C@@H](O)[C@H]2O)c(=O)[nH]1` [GUANOSINE], the viability at 3 µM with SH-SY5Y [1] came out at 68.1%. Further, the viability at 10 µM in the data set on SH-SY5Y [2] turned out to be 77.3%. Besides, the viability at 30 µM in the data set on SH-SY5Y [3] was 87.3%.

For `CCC(=O)O[C@@H]1[C@@H]2[C@@H](OC(C)=O)[C@@]34CO[C@@](C)([C@@H](OC(=O)c5ccccc5)[C@@]2(OC(C)=O)C[C@@]1(C)OC(=O)C(C)C)[C@@H]3[C@@H](C(C)(C)OC(C)=O)C=C[C@H]4OC(C)=O` [PROLIFERIN A], the viability at 3 µM with SH-SY5Y [1] was 74.4%. The Activity result with SH-SY5Y [4] was “Non-toxic”. Moreover, the viability at 10 µM in the data set on SH-SY5Y [2] turned out to be 85.2%. In the data set with SH-SY5Y [3], the viability at 30 µM is 97.8%.

Consider `CCC(=O)O[C@@H]1[C@@H]2[C@@H](OC(C)=O)[C@@]34CO[C@@](C)([C@@H](OC(=O)c5ccccc5)[C@@]2(OC(C)=O)C[C@@]1(C)OC(=O)c1ccccc1)[C@@H]3[C@@H](C(C)(C)OC(C)=O)C=C[C@H]4OC(C)=O` [PROLIFERIN B], for which the viability at 3 µM with SH-SY5Y [1] is 82.1%. Moreover, the Activity entry in the data set with SH-SY5Y [4] is given as “Non-toxic”. Further, the viability at 10 µM in the data set on SH-SY5Y [2] is 95.4%. Further, in the data set on SH-SY5Y [3], the viability at 30 µM came to 112%.

Turning to `CCC(=O)O[C@@H]1[C@@H]2[C@@H](OC(C)=O)[C@@]34CO[C@@](C)([C@@H](OC(=O)c5ccccc5)[C@@]2(OC(C)=O)C[C@@H]1C)[C@@H]3[C@@H](C(C)(C)OC(C)=O)C=C[C@H]4OC(C)=O` [PROLIFERIN C], in the data set on SH-SY5Y [1], the viability at 3 µM was 76.7%. The Activity entry in the data set on SH-SY5Y [4] is given as “Non-toxic”. In addition, in the data set with SH-SY5Y [2], the viability at 10 µM is 84.5%. Also, the viability at 30 µM in the data set on SH-SY5Y [3] stood at 95.1%.
